This note sets out measurements from ChEMBL document CHEMBL4619701, “Neutral analogs of the heat shock protein 70 (Hsp70) inhibitor, JG-98” (Bioorg Med Chem Lett, 2020).

For the first data set, the system named is PC-3. The experiment in a line: Antiproliferative activity against human PC3 cells assessed as cell growth inhibition.
Details: not given; call rule not given here
The class given is functional, cell-based.
Turning to `CCn1c(=O)/c(=C2\Sc3ccc(OC)cc3N2C)s/c1=C\c1ccncc1Nc1ccccc1C`, the IC50 (in general, the concentration that inhibits the measured activity by half) was 370 nM.

With `CCn1c(=O)/c(=C2\Sc3ccccc3N2C)s/c1=C\c1ccncc1Nc1ccccc1F`, the IC50 turned out to be 360 nM.

Consider `CCn1c(=O)/c(=C2\Sc3ccccc3N2C)s/c1=C\c1ccncc1Nc1ccccc1C`, for which the IC50 is 1200 nM.

Turning to `CCn1c(=O)/c(=C2\Sc3ccc(OC)cc3N2C)s/c1=C\c1ccncc1Nc1ccccc1F`, the IC50 turned out to be 100 nM.

With `COc1ccc(Cl)c(Nc2cccc(-c3nc4ccccc4s3)c2)c1`, the IC50 was determined as 2200 nM.

Turning to `CCn1c(=O)/c(=C2\Sc3ccc(C)cc3N2C)s/c1=C\c1ccncc1Nc1ccccc1C`, the IC50 worked out at 330 nM.

With `CCn1c(=O)/c(=C2\Sc3cc(F)ccc3N2C)s/c1=C\c1ccncc1Nc1ccccc1C`, the IC50 was found to be 2300 nM.

For `CCn1c(=O)/c(=C2\Sc3ccc(C)cc3N2C)s/c1=C\c1ccncc1Nc1ccccc1Cl`, the IC50 was determined as 500 nM.

Regarding `CCn1c(=O)/c(=C2\Sc3ccccc3N2C)s/c1=C\c1ccncc1Nc1cc(F)ccc1F`, the 50% inhibitory concentration (IC50) was determined as 1200 nM.

`CCn1c(=O)/c(=C2\Sc3cc(F)ccc3N2C)s/c1=C\c1ccncc1Nc1ccccc1F`: the IC50 was determined as 260 nM.

Take `CCc1ccc2c(c1)S/C(=c1/s/c(=C\c3ccncc3Nc3ccccc3F)n(CC)c1=O)N2C`: the IC50 was found to be 2200 nM.

For the compound `c1ccc(Nc2nc(-c3nc4ccccc4s3)cs2)cc1`, the IC50 was 5500 nM.

Take `CCn1c(=O)/c(=C2\Sc3cc(F)ccc3N2C)s/c1=C\c1ccncc1Nc1ccccc1Cl`: the IC50 came out at 1200 nM.

Turning to `CCn1c(=O)/c(=C2\Sc3ccccc3N2C)s/c1=C\c1ccncc1Nc1cc(C)ccc1C`, the IC50 came out at 2000 nM.

For the compound `CCn1c(=O)/c(=C2\Sc3ccc(C)cc3N2C)s/c1=C\c1ccncc1Nc1ccccc1F`, the IC50 came to 70 nM.

On to `CCn1c(=O)/c(=C2\Sc3ccccc3N2C)s/c1=C\c1ccncc1Nc1ccccc1Cl`, for which the IC50 came out at 780 nM.

Regarding `CCn1c(=O)/c(=C2\Sc3ccc(OC)cc3N2C)s/c1=C\c1ccncc1Nc1ccccc1Cl`, the IC50 stood at 760 nM.

`c1ccc(Nc2cccc(-c3nc4ccccc4s3)c2)nc1`: the IC50 was determined as 4800 nM.

Turning to `c1ccc(Nc2nc(-c3nc4ccccc4s3)cs2)nc1`, the IC50 worked out at 6700 nM.

Another data set has as its system CWR22R. Briefly: Potency index, ratio of JG-98 IC50 to compound IC50 for human 22Rv1 cells.
Details: not given
The class given is functional.
Take `CCn1c(=O)/c(=C2\Sc3ccc(C)cc3N2C)s/c1=C\c1ccncc1Nc1ccccc1F`: the “Ratio IC50” value is listed as 7 - 10.

The test system of a further data set is PC-3. Briefly: Potency index, ratio of JG-98 IC50 to compound IC50 for human PC3 cells.
Details: not given
The class given is functional.
On to `CCn1c(=O)/c(=C2\Sc3ccc(C)cc3N2C)s/c1=C\c1ccncc1Nc1ccccc1F`, for which the “Ratio IC50” value is listed as 7 - 10.

The test system of the next data set is CWR22R. The experiment in a line: Antiproliferative activity against human 22Rv1 cells assessed as cell growth inhibition. The class given is functional, cell-based.
Details: not given
Take `CCn1c(=O)/c(=C2\Sc3ccc(OC)cc3N2C)s/c1=C\c1ccncc1Nc1ccccc1C`: the 50% inhibitory concentration (IC50) came out at 410 nM.

Regarding `CCn1c(=O)/c(=C2\Sc3ccccc3N2C)s/c1=C\c1ccncc1Nc1ccccc1F`, the IC50 was 300 nM.

Turning to `CCn1c(=O)/c(=C2\Sc3ccccc3N2C)s/c1=C\c1ccncc1Nc1ccccc1C`, the IC50 is 470 nM.

With `CCn1c(=O)/c(=C2\Sc3ccc(OC)cc3N2C)s/c1=C\c1ccncc1Nc1ccccc1F`, the IC50 turned out to be 190 nM.

Take `COc1ccc(Cl)c(Nc2cccc(-c3nc4ccccc4s3)c2)c1`: the IC50 was found to be 2100 nM.

With `CCn1c(=O)/c(=C2\Sc3ccc(C)cc3N2C)s/c1=C\c1ccncc1Nc1ccccc1C`, the IC50 was determined as 480 nM.

As for `CCn1c(=O)/c(=C2\Sc3cc(F)ccc3N2C)s/c1=C\c1ccncc1Nc1ccccc1C`, the IC50 worked out at 2300 nM.

`CCn1c(=O)/c(=C2\Sc3ccc(C)cc3N2C)s/c1=C\c1ccncc1Nc1ccccc1Cl`: the IC50 came out at 350 nM.

`CCn1c(=O)/c(=C2\Sc3ccccc3N2C)s/c1=C\c1ccncc1Nc1cc(F)ccc1F`: the IC50 came to 1100 nM.

With `CCn1c(=O)/c(=C2\Sc3cc(F)ccc3N2C)s/c1=C\c1ccncc1Nc1ccccc1F`, the IC50 came to 150 nM.

With `CCc1ccc2c(c1)S/C(=c1/s/c(=C\c3ccncc3Nc3ccccc3F)n(CC)c1=O)N2C`, the IC50 came out at 1200 nM.

In the case of `c1ccc(Nc2nc(-c3nc4ccccc4s3)cs2)cc1`, the IC50 amounted to 6900 nM.

On to `CCn1c(=O)/c(=C2\Sc3cc(F)ccc3N2C)s/c1=C\c1ccncc1Nc1ccccc1Cl`, for which the IC50 came to 490 nM.

`CCn1c(=O)/c(=C2\Sc3ccccc3N2C)s/c1=C\c1ccncc1Nc1cc(C)ccc1C`: the IC50 was 1800 nM.

As for `CCn1c(=O)/c(=C2\Sc3ccc(C)cc3N2C)s/c1=C\c1ccncc1Nc1ccccc1F`, the IC50 was 150 nM.

Consider `CCn1c(=O)/c(=C2\Sc3ccccc3N2C)s/c1=C\c1ccncc1Nc1ccccc1Cl`, for which the IC50 came out at 460 nM.

As for `CCn1c(=O)/c(=C2\Sc3ccc(OC)cc3N2C)s/c1=C\c1ccncc1Nc1ccccc1Cl`, the IC50 was found to be 500 nM.

For `c1ccc(Nc2cccc(-c3nc4ccccc4s3)c2)nc1`, the IC50 came to 13000 nM.

Regarding `c1ccc(Nc2nc(-c3nc4ccccc4s3)cs2)nc1`, the IC50 was 3200 nM.

In another data set the test system is CWR22R. The experiment in a line: Inhibition of HSP70 in human 22Rv1 cells assessed as reduction in CDK4 protein level at 0.3 to 5 uM measured after 24 hrs by Western blot analysis. The class given is cell-based.
Details: not given
The essentials: (§1)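 22Rv1 cells were treated for 24 h at the indicated concentrations, then lysed and analysed by western blot for the named protein. Blots are representative of at least two independent experiments. Quantifications are averages of at least two independent experiments, with error bars as S.E.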
`CCn1c(=O)/c(=C2\Sc3ccc(C)cc3N2C)s/c1=C\c1ccncc1Nc1ccccc1F`: the inhibition (in general, the relative decrease from the control value, in per cent) was found to be 50%.

Another data set has as its system MCF7. Briefly: Antiproliferative activity against human MCF7 cells assessed as cell growth inhibition. The class given is functional, cell-based.
Details: not given
As for `CCn1c(=O)/c(=C2\Sc3ccc(OC)cc3N2C)s/c1=C\c1ccncc1Nc1ccccc1C`, the IC50 worked out at 420 nM.

For `CCn1c(=O)/c(=C2\Sc3ccccc3N2C)s/c1=C\c1ccncc1Nc1ccccc1F`, the IC50 was 330 nM.

Consider `CCn1c(=O)/c(=C2\Sc3ccccc3N2C)s/c1=C\c1ccncc1Nc1ccccc1C`, for which the IC50 worked out at 990 nM.

With `CCn1c(=O)/c(=C2\Sc3ccc(OC)cc3N2C)s/c1=C\c1ccncc1Nc1ccccc1F`, the IC50 was found to be 130 nM.

`COc1ccc(Cl)c(Nc2cccc(-c3nc4ccccc4s3)c2)c1`: the IC50 came to 710 nM.

Consider `CCn1c(=O)/c(=C2\Sc3ccc(C)cc3N2C)s/c1=C\c1ccncc1Nc1ccccc1C`, for which the IC50 is 400 nM.

Consider `CCn1c(=O)/c(=C2\Sc3cc(F)ccc3N2C)s/c1=C\c1ccncc1Nc1ccccc1C`, for which the IC50 came to 1300 nM.

As to `CCn1c(=O)/c(=C2\Sc3ccc(C)cc3N2C)s/c1=C\c1ccncc1Nc1ccccc1Cl`, the IC50 was 650 nM.

Turning to `CCn1c(=O)/c(=C2\Sc3ccccc3N2C)s/c1=C\c1ccncc1Nc1cc(F)ccc1F`, the IC50 was 1500 nM.

For the compound `CCn1c(=O)/c(=C2\Sc3cc(F)ccc3N2C)s/c1=C\c1ccncc1Nc1ccccc1F`, the IC50 was 230 nM.

Turning to `CCc1ccc2c(c1)S/C(=c1/s/c(=C\c3ccncc3Nc3ccccc3F)n(CC)c1=O)N2C`, the IC50 is 1200 nM.

Regarding `c1ccc(Nc2nc(-c3nc4ccccc4s3)cs2)cc1`, the IC50 was found to be 7600 nM.

Turning to `CCn1c(=O)/c(=C2\Sc3cc(F)ccc3N2C)s/c1=C\c1ccncc1Nc1ccccc1Cl`, the IC50 is 1300 nM.

Turning to `CCn1c(=O)/c(=C2\Sc3ccccc3N2C)s/c1=C\c1ccncc1Nc1cc(C)ccc1C`, the half-maximal inhibitory concentration (IC50) was determined as 1700 nM.

On to `CCn1c(=O)/c(=C2\Sc3ccc(C)cc3N2C)s/c1=C\c1ccncc1Nc1ccccc1F`, for which the IC50 came out at 100 nM.

For `CCn1c(=O)/c(=C2\Sc3ccccc3N2C)s/c1=C\c1ccncc1Nc1ccccc1Cl`, the half-maximal inhibitory concentration (IC50) is 750 nM.

As to `CCn1c(=O)/c(=C2\Sc3ccc(OC)cc3N2C)s/c1=C\c1ccncc1Nc1ccccc1Cl`, the IC50 was 710 nM.

With `c1ccc(Nc2cccc(-c3nc4ccccc4s3)c2)nc1`, the IC50 was 13000 nM.

`c1ccc(Nc2nc(-c3nc4ccccc4s3)cs2)nc1`: the IC50 is 3600 nM.

Another data set relates to MCF7. Briefly: Potency index, ratio of JG-98 IC50 to compound IC50 for human MCF7 cells. The class given is functional.
Details: not given
As for `CCn1c(=O)/c(=C2\Sc3ccc(C)cc3N2C)s/c1=C\c1ccncc1Nc1ccccc1F`, the “Ratio IC50” value is listed as 7 - 10.

The test system of the next data set is CWR22R. The experiment in a line: Inhibition of HSP70 in human 22Rv1 cells assessed as reduction in Akt-1 protein level at 0.3 to 5 uM measured after 24 hrs by Western blot analysis. The class given is cell-based.
Details: not given
The essentials:
as §1
For orientation: In western blotting, separated proteins are transferred to a membrane and probed.
Take `CCn1c(=O)/c(=C2\Sc3ccc(C)cc3N2C)s/c1=C\c1ccncc1Nc1ccccc1F`: the inhibition stood at 50%.

In the next data set the test system is CWR22R. Briefly: Inhibition of HSP70 in human 22Rv1 cells assessed as reduction in c-Raf1 protein level at 0.3 to 5 uM measured after 24 hrs by Western blot analysis.
Details: not given
The class given is cell-based. The essentials:
as §1
On to `CCn1c(=O)/c(=C2\Sc3ccc(C)cc3N2C)s/c1=C\c1ccncc1Nc1ccccc1F`, for which the inhibition came to 50%.

Test system in the next data set: not listed separately
Briefly: Inhibition of HSP70 in human 22Rv1 cells assessed as induction of heat shock response by measuring HSP72 level measured after 24 hrs by Western blot analysis. The class given is cell-based. Conditions: cwr22r. The essentials:
as §1
Consider `CCn1c(=O)/c(=C2\Sc3ccc(C)cc3N2C)s/c1=C\c1ccncc1Nc1ccccc1F`, for which the “inhibition (INH)” value is reported as “Not Active”.

Test system in another data set: not listed separately
The experiment in a line: Inhibition of HSP70 in human 22Rv1 cells assessed as induction of heat shock response by measuring HSP90 level at 0.3 to 5 uM measured after 24 hrs by Western blot analysis. The class given is cell-based. Conditions: cwr22r. The essentials: as §1
Regarding `CCn1c(=O)/c(=C2\Sc3ccc(C)cc3N2C)s/c1=C\c1ccncc1Nc1ccccc1F`, the “inhibition (INH)” value is reported as “Not Active”.

A further data set has as its system CWR22R. Briefly: Inhibition of HSP70 in human 22Rv1 cells assessed as reduction in HuR protein level at 0.3 to 5 uM measured after 24 hrs by Western blot analysis.
Details: not given
The class given is cell-based. The essentials:
as §1
With `CCn1c(=O)/c(=C2\Sc3ccc(C)cc3N2C)s/c1=C\c1ccncc1Nc1ccccc1F`, the inhibition was 50%.
